This is an account of results in PMC4097887 (Journal of medicinal chemistry, 2008).

One series has as its system AML animal model. To be noted: cited from earlier work.
The test system of series [1] is KG-1 AML cells. Description: KG-1 proliferation inhibition. In kind it is cell-based, human. The method in brief:
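KG-1 cells in medium with 5% FBS attached overnight and were then exposed to test compound in Me2SO or to Me2SO alone (final 0.1%) for the indicated time. Cells were harvested and counted with a hemocytometer in triplicate wells. Proliferation inhibition is given as IC50 and as percent inhibition at the highest concentration tested.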

For series [2], the system named is KG-1 AML cells. Description: KG-1 cell apoptosis. In kind it is cell-based, human. Put shortly: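 Cells in medium with 5% FBS attached overnight, then exposed to test compound in Me2SO or to Me2SO alone (final 0.1%). Exposure was 24 h for HL-60R and 48 h for KG-1. Apoptotic cells were scored by acridine orange staining on at least three replicates and expressed as percent apoptosis.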

For series [3], the system named is DU-145, MDA-MB-231 and H292 cancer cell lines. Description: Proliferation inhibition of the three solid tumor cell lines. The format is cell-based, human. The method in brief: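 DU-145, MDA-MB-231 and H292 cells attached for 24 h and were then treated for 72 h with test compound in Me2SO or with vehicle alone (final Me2SO 0.1%). Medium and compound were replaced at 48 h. Viable cells were measured by tetrazolium (MTS-type) reduction in triplicate per concentration, and IC50 values were calculated from these counts.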

Series [4] has as its target T1, recombinant human small heterodimer partner (SHP) (Homo sapiens, UniProt Q15466).
T1 sequence (Q15466 1-257): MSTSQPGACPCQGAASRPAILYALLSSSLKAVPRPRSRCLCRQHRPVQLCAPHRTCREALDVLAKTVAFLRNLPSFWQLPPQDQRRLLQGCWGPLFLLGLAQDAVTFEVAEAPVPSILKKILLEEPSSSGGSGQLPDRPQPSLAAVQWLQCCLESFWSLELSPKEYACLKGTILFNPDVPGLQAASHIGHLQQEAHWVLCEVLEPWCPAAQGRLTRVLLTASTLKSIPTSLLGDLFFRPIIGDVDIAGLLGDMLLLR
The following applies: cited from earlier work.

The conditions of series [5]: doses found to induce cancer cell apoptosis in vitro; cited from earlier work.
Series [6] has as its system IGROV ovarian cancer cells. To be noted: at antiproliferative IC80 value, propidium iodide staining; cited from earlier work.
For series [7], the system named is human microvascular endothelial (HMVE) cells. As to the kind of experiment: HMVE cell growth inhibition. The following applies: 0.5 μM. In kind it is cell-based.

Marks after values point to notes of the source that are not given here.

On to `O=C(O)/C=C/c1ccc(-c2ccc(O)c(C34CC5CC(CC(C5)C3)C4)c2)c(Cl)c1` [compound 1, (E)-4-[3′-(1-adamantyl)-4′-hydroxyphenyl]-3-chlorocinnamic acid], for which, in the series with AML animal model, the “survival in an AML animal model” value is “extension of survival”.

With `CC(=O)Nc1ccc(-c2ccc(/C=C/C(=O)O)cc2Cl)cc1C12CC3CC(CC(C3)C1)C2` [compound 2], the “further reduction of KG-1 antiproliferative activity relative to 3” value in the series with KG-1 AML cells [1] (5.0 μM) is reported as 50%.

With `Nc1ccc(-c2ccc(/C=C/C(=O)O)cc2Cl)cc1C12CC3CC(CC(C3)C1)C2` [compound 3], in the series on KG-1 AML cells [2] (1.0 μM), the “weakening of KG-1 apoptosis induction relative to 1” value is listed as 67%. For the same molecule, in the series with KG-1 AML cells [2] (5.0 μM), the “weakening of KG-1 apoptosis induction relative to 1” value worked out at 27% and the “KG-1 apoptosis at 48 h (%)” value was 40 ^j %. In the series with KG-1 AML cells [1], the “increase of IC50 for KG-1 proliferation inhibition compared to 1” value is approximately 3.6 fold. The “calculated IC50 values higher than those of 1, three solid tumor cell lines” value in series [3] is on record as 3–4 fold.

`O=C(O)/C=C/c1ccc(-c2ccc(F)cc2)c(Cl)c1` [compound 5]: the “% inhibition of KG-1 proliferation at highest concentration evaluated” value with KG-1 AML cells [1] (5 μM, 48 h) came to 0%.

Take `CC(C)(C)C#Cc1cc(-c2ccc(/C=C/C(=O)O)cc2Cl)ccc1O` [compound 6]: in the series with KG-1 AML cells [1] (5.0 μM), the “KG-1 antiproliferative activity as fraction of that of 1” value is reported as “approximately one-third”.

Turning to `O=C(O)/C=C/c1ccc(-c2ccc(O)c(C34CC5CC(CC3C5)C4)c2)c(Cl)c1` [compound 8], in the series with KG-1 AML cells [2] (5.0 μM), the “KG-1 apoptotic activity as % of that exhibited by 1” value is 31% and the “KG-1 apoptosis at 48 h (%)” value is 16 ^j %. Also, the “KG-1 proliferation inhibition relative to 1” value in the series on KG-1 AML cells [1] (5.0 μM) is listed as 1.2 fold. In series [3], the “calculated IC50 values higher than those of 1, three solid tumor cell lines” value was 10–20 fold.

Take `O=C(O)c1ccc2cc(-c3ccc(O)c(C45CC6CC(CC(C6)C4)C5)c3)ccc2c1` [compound 13, 6-[3′-(1-adamantyl)-4′-hydroxyphenyl]-2-naphthoic acid]: the “affinity of [5,5′-3H2]AHPN for recombinant human SHP” value in series [4] is recorded as “low nanomolar affinity”.

For the molecule `O=C(O)/C=C/c1ccc(-c2ccc(O)c(C34CC5CC(CC(C5)C3)C4)c2)cc1` [compound 15, (E)-4-[3′-(1-adamantyl)-4′-hydroxyphenyl]cinnamic acid], in series [5], the “adverse systemic effects in mice” value is given as “produced adverse systemic effects”. Further, the “apoptosis induced in ovarian cancer cell line” value in series [6] is recorded as 50%.

Turning to `O=C(O)c1ccc2cc(-c3cccc(C45CC6CC(CC(C6)C4)C5)c3)ccc2c1` [compound 18], in series [7] (72 h (Table 1)), the “HMVE cell growth inhibition at 72 h (%)” value was “moderate”.

Take `CC(C)(C)c1cc(-c2ccc3cc(C(=O)O)ccc3c2)ccc1O` [compound 21]: the “reduction of HMVE cell growth inhibition relative to 13” value in series [7] came to 7 fold.
